These results are taken from ChEMBL document CHEMBL1126079, “Synthesis, configuration, and calcium modulatory properties of enantiomerically pure 5-oxo-1,4,5,6,7,8-hexahydroquinoline-3-carboxylates” (J Med Chem, 1992).

The species named for test [1] is Cavia porcellus. The test can be described thus: Intrinsic activity is the inhibition of contraction of guinea pig aorta strips value in comparison with nifedipine. Type of test: functional. The method, boiled down:
(§1)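 Tissue sat in carbogen-perfused Tyrode solution at 37 °C under a 2 g preload, with isometric recording. KCl (67 mmol/L bath concentration) was added after each substance to test for antagonism, with washing back to the initial state between substances. EC50 and intrinsic activity were derived as in the paper's earlier section 1c.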

For test [2], the species on record is Cavia porcellus. Briefly: Effect on KCl-stimulated contraction of aortic strips of guinea pig. Type of test: functional, Aorta. The method, boiled down:
as §1

The species named for test [3] is Cavia porcellus. The test can be described thus: Maximum inhibition of KCl-stimulated contraction of aortic strips of guinea pig. The format is functional, Aorta. The method, boiled down:
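Aortic strips were held in carbogen-perfused Tyrode solution at 37 °C under 2 g preload, and isometric contractions were recorded after amplification. Contractions were induced with KCl at 67 mmol/L bath concentration to test for antagonism. Between substances the preparation was washed back to its initial state before KCl was given again.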

The species named for test [4] is Cavia porcellus. Briefly: Effect on BaCl2-stimulated contraction of ileum of guinea pig. Type of test: functional. The gist of the method:
(§2)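 Each test substance was given as a single dose to the ileum preparation. BaCl2 contraction was elicited after a 10-min exposure. Between substances the tissue was washed until the initial state returned, then BaCl2 contraction was induced again.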

The species entered for test [5] is Cavia porcellus. The test can be described thus: Intrinsic activity is the inhibition of contraction of guinea pig ileum value in comparison with nifedipine. Type of test: functional. The gist of the method: as §2
Test [6] is filed under the species Cavia porcellus. Briefly: (§3) Maximum inhibition of BaCl2-stimulated contraction of ileum of guinea pig. The format is functional. The method, boiled down:
as §2

The species entered for test [7] is Cavia porcellus. The test can be described thus: Intrinsic activity value in comparison with nifedipine. The format is functional.
For test [8], the species on record is Cavia porcellus. The description is as §3. The format is functional. The gist of the method:
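Guinea-pig ileum, single-dose technique: each test substance was added and left for 10 min before BaCl2 contractions were induced. Between substances the preparation was washed until the initial state returned, then BaCl2 contraction was induced again.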
The source holds these as a separate data set.

SMILES strings stand for the structures.

By Inhibition is commonly meant the relative decrease from the control value, in per cent. Read a low Inhibition as little suppression.

`CO[C@H](COC(=O)C1=C(C)NC2=C(C(=O)CCC2)[C@@H]1c1ccc2c(c1)OCO2)c1ccccc1` came in with an IA in the test listed under Cavia porcellus [1] of 1. This compound also returned an EC50 in the test filed under Cavia porcellus [2] of 7.1e-06 M l-1. The compound further showed a Max effect in the test filed under Cavia porcellus [3] of 70%.
The corresponding values for `CO[C@@H](COC(=O)C1=C(C)NC2=C(C(=O)CCC2)[C@H]1c1ccc2c(c1)OCO2)c1ccccc1` are 0.6, 4e-05 M l-1 and 42%.
For `CO/C(O)=C1\C(C)=NC2=C(C(=O)CCC2)C1c1ccc2c(c1)OCO2` (racemic), the IA in the test filed under Cavia porcellus [1] came out at 1; in the test filed under Cavia porcellus [5], 0.8. The EC50 in the test filed under Cavia porcellus [4] came to 5e-05 M l-1; in the test filed under Cavia porcellus [2], 2e-06 M l-1. The results for the Max effect in the test listed under Cavia porcellus [3] and in the test filed under Cavia porcellus [6] were 73% and 76%, respectively.
Turning to `COC(=O)C1=C(C)NC2=C(C(=O)CCC2)[C@@H]1c1ccc2c(c1)OCO2` (stereo in doubt; 9a), the IA in the test filed under Cavia porcellus [1] was determined as 0.54; in the test listed under Cavia porcellus [5], 0.44. Besides, the EC50 in the test filed under Cavia porcellus [4] was determined as 25 µM. In addition, the Max effect in the test filed under Cavia porcellus [3] is given as 38%; in the test filed under Cavia porcellus [6], 42%.
With `COC(=O)C1=C(C)NC2=C(C(=O)CCC2)[C@@H]1c1ccc2c(c1)OCO2` (stereo in doubt; 9b), the IA is reported as 1.2 in the test filed under Cavia porcellus [1] and 0.94 in the test filed under Cavia porcellus [5]. Besides, the EC50 in the test filed under Cavia porcellus [4] worked out at 22 µM. Besides, the figures for the Max effect in the test filed under Cavia porcellus [3] and in the test filed under Cavia porcellus [6] were 84% and 89%, respectively.
Regarding `COC(=O)C1=C(C)NC(C)=C(C(=O)OC)C1c1ccccc1[N+](=O)[O-]` [NIFEDIPINE], the EC50 is 2e-08 M l-1 in the test listed under Cavia porcellus [4] and 8.9e-09 M l-1 in the test listed under Cavia porcellus [2]. Besides, the Inhibition stood at 70% in the test filed under Cavia porcellus [3] and 95% in the test filed under Cavia porcellus [8]. In the test filed under Cavia porcellus [7], this compound registered an IA of 1.
